In ChEMBL document CHEMBL5390270, “Synthesis, anti-inflammatory activity, inverse molecular docking, and acid dissociation constants of new naphthoquinone-thiazole hybrids” (Bioorg Med Chem, 2023):
Calls of active or inactive are those of the source. The rule behind the calls is not given here.

Experiments:
Type in all cases: functional, cell-based
J774.2 [1] = assay: Antiinflammatory activity in LPS-stimulated mouse J774.2 cells assessed as reduction in IL-6 production at 1 to 5 ug/ml […] by ELISA analysis; conditions: dose 1-5 µg/ml
Method in brief: (§1)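 J774.2 macrophages in RPMI 1640 with 10 % FBS, 1 % penicillin/streptomycin and sodium pyruvate, 24-well plates, 37 °C, 5 % CO₂. Cells were stimulated for 1 day with test molecules at 1, 2 and 5 µg/mL plus LPS. SA at 5 µg/mL served as control. Supernatant TNF-α or IL6 was read by sandwich ELISA: biotin-antibody, streptavidin-HRP, TMB, absorbance at 450 nm. N = 3.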

J774.2 [2] = assay: Antiinflammatory activity in mouse J774.2 cells assessed as reduction in TNF-alpha level at 1 to 5 ug/mL […] by ELISA analysis; conditions: dose 1-5 µg/ml
Method in brief: (§2)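 J774.2 macrophages were cultured in RPMI 1640 with 10 % FBS, antibiotics and sodium pyruvate at 37 °C, 5 % CO₂. Cells received molecules at 1, 2 and 5 µg/mL for 1 day without LPS. Supernatant TNF-α or IL6 was quantified by sandwich ELISA with TMB read-out at 450 nm. N = 3.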

J774.2 [3] = assay: Antiproliferative activity against LPS-stimulated mouse J774.2 cells assessed as reduction in cell viability at 1 to 5 ug/mL incubated for 1 day by trypan blue staining analysis; conditions: dose 1-5 µg/ml
Method in brief: (§3)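 J774.2 macrophages in RPMI 1640 with 10 % FBS, antibiotics and sodium pyruvate, 37 °C, 5 % CO₂. Cells were exposed for 1 day to molecules at 1, 2 and 5 µg/mL with or without LPS, with SA at 5 µg/mL as control. Supernatants were removed, cells washed in PBS, then counted with trypan blue to give viability. N = 3.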

J774.2 [4] = assay: Antiinflammatory activity in mouse J774.2 cells assessed as reduction in IL-6 production at 1 to 5 ug/mL […] by ELISA analysis; conditions: dose 1-5 µg/ml; method in brief: as §2
J774.2 [5] = assay: Antiproliferative activity against LPS-stimulated mouse J774.2 cells assessed as reduction in cell viability at 1 to 5 ug/mL incubated for 1 day in presence of LPS by trypan blue staining analysis; conditions: dose 1-5 µg/ml; method in brief: as §3
J774.2 [6] = assay: Antiinflammatory activity in LPS-stimulated mouse J774.2 cells assessed as reduction IL-6 production at 5 ug/mL […] by ELISA analysis; conditions: dose 5.0 µg/ml; method in brief: as §1
J774.2 [7] = assay: Antiinflammatory activity in LPS-stimulated mouse J774.2 cells assessed as reduction in TNF-alpha level at 1 to 5 ug/mL incubated for 12 hrs by ELISA analysis; conditions: dose 1-5 µg/ml, time 24.0 hrs, in the assay text read “24 hrs” for “12 hrs”; method in brief: as §1
J774.2 [8] = assay: Antiinflammatory activity in LPS-stimulated mouse J774.2 cells assessed as reduction in TNF-alpha level at 1 to 2 ug/mL […] by ELISA analysis; conditions: dose 1-2 µg/ml; method in brief: as §1
J774.2 [9] = assay: Antiinflammatory activity in LPS-stimulated mouse J774.2 cells assessed as reduction in TNF-alpha level at 5 ug/mL incubated for 12 hrs by ELISA analysis; conditions: dose 5.0 µg/ml, time 24.0 hrs, in the assay text read “24 hrs” for “12 hrs”; method in brief: as §1
J774.2 [10] = assay: Antiinflammatory activity in LPS-stimulated mouse J774.2 cells assessed as reduction IL-6 production at 2 to 5 ug/mL incubated for […] by ELISA analysis; conditions: dose 2-5 µg/ml; method in brief: as §1
J774.2 [11] = assay: Antiinflammatory activity in LPS-stimulated mouse J774.2 cells assessed as reduction in IL-6 production at 1 ug/ml incubated for […] by ELISA analysis; conditions: dose 1.0 µg/ml; method in brief: as §1
J774.2 [12] = assay: Antiinflammatory activity in LPS-stimulated mouse J774.2 cells assessed as reduction in IL-6 production at 2 to 5 ug/ml […] by ELISA analysis; conditions: dose 2-5 µg/ml; method in brief: as §1

| Compound | Activity (J774.2 [1]) | Activity (J774.2 [2]) | Activity (J774.2 [3]) | Activity (J774.2 [4]) | Activity (J774.2 [5]) | Activity (J774.2 [6]) | Activity (J774.2 [7]) | Activity (J774.2 [8]) | Activity (J774.2 [9]) | Activity (J774.2 [10]) | Activity (J774.2 [11]) | Activity (J774.2 [12]) |
| --- | --- | --- | --- | --- | --- | --- | --- | --- | --- | --- | --- | --- |
| NC1=C(n2c(-c3ccccc3)cs/c2=N\C(=O)c2ccc(Cl)c([N+](=O)[O-])c2)C(=O)c2ccccc2C1=O | Active | inactive | inactive | inactive | inactive |  |  |  |  |  |  |  |
| NC1=C(n2c(-c3ccc(Br)cc3)cs/c2=N\C(=O)c2ccc(Cl)c([N+](=O)[O-])c2)C(=O)c2ccccc2C1=O |  | inactive | inactive | inactive | inactive | Active |  |  |  |  |  |  |
| NC1=C(n2c(-c3ccc(Br)cc3)cs/c2=N\C(=O)c2cccc([N+](=O)[O-])c2)C(=O)c2ccccc2C1=O | Active | inactive | inactive | inactive | inactive |  |  |  |  |  |  |  |
| NC1=C(n2c(-c3ccccc3)cs/c2=N\C(=O)c2ccc([N+](=O)[O-])cc2)C(=O)c2ccccc2C1=O |  | inactive | inactive | inactive | inactive |  | inactive |  |  |  |  |  |
| NC1=C(n2c(-c3ccccc3)cs/c2=N\C(=O)c2cccc([N+](=O)[O-])c2)C(=O)c2ccccc2C1=O |  | inactive | inactive | inactive | inactive |  |  | inactive | Active |  |  |  |
| NC1=C(n2c(-c3ccc(Cl)cc3)cs/c2=N\C(=O)c2ccc(Cl)c([N+](=O)[O-])c2)C(=O)c2ccccc2C1=O |  | inactive | inactive | inactive | inactive |  |  |  |  | Active | inactive |  |
| NC1=C(n2c(-c3ccc(F)cc3)cs/c2=N\C(=O)c2cccc([N+](=O)[O-])c2)C(=O)c2ccccc2C1=O |  | inactive | inactive | inactive | inactive |  |  |  |  |  |  |  |
| NC1=C(n2c(-c3ccc(Cl)cc3)cs/c2=N\C(=O)c2cccc([N+](=O)[O-])c2)C(=O)c2ccccc2C1=O |  | inactive | inactive | inactive | inactive |  |  |  | Active |  |  | Active |
| NC1=C(n2c(-c3ccc(F)cc3)cs/c2=N\C(=O)c2ccc(Cl)c([N+](=O)[O-])c2)C(=O)c2ccccc2C1=O |  | inactive | inactive | inactive | inactive |  |  |  |  |  |  |  |
| NC1=C(n2c(-c3ccc(Cl)cc3)cs/c2=N\C(=O)c2ccc([N+](=O)[O-])cc2)C(=O)c2ccccc2C1=O |  | inactive | inactive | inactive | inactive |  | Active |  |  |  |  |  |
| NC1=C(n2c(-c3ccc(F)cc3)cs/c2=N\C(=O)c2ccc([N+](=O)[O-])cc2)C(=O)c2ccccc2C1=O |  | inactive | inactive | inactive | inactive |  | Active |  |  |  |  |  |
| NC1=C(n2c(-c3ccc(Br)cc3)cs/c2=N\C(=O)c2ccc([N+](=O)[O-])cc2)C(=O)c2ccccc2C1=O |  | inactive | inactive | inactive | inactive |  | Active |  |  |  |  |  |
